Screening results deposited in PubChem by The Scripps Research Institute Molecular Screening Center.
STAT1 blocker: reduces IFN-gamma driven STAT1 reporter signal; NIH 3T3 STAT1-luciferase reporter, luminescence; inhibition, % at 5.5 µM; 200,000 tested, 0.35% active; AID 920;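 active = inhibition above a set limit, the mean inhibition across all tested compounds plus 3 SD, cut at about 34% in these data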;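 note: 0% = IFN-gamma with DMSO and 100% = IFN-gamma with 300 µM nifuroxazide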
STAT3 act: increases IL-6 driven STAT3 reporter signal | U3A cells, IL-6 STAT3-luciferase reporter, luminescence; 100% = signal with IL-6 EC80 alone | activation (% of control), % at 5.6 µM | 190,000 tested, 0.91% active | AID 871;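 active = activation above the screen-wide mean of compound activation plus 3 SD, cut at about 130% in these data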;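 note: 0% = background luminescence of wells with medium and substrate only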
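Assay system – human STAT1-deficient U3A cells with stable STAT3-luciferase reporter · Also added – IL-6 (33 ng/mL) · Schedule – compound 1 h, then IL-6 6 h at 37 °C · Technique – reporter luminescence signal · Evaluation – % activation versus median of IL-6-stimulated wells · Benchmarks – IL-6-only wells as 100% reference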
STAT3 inh-1: inhibitors of IL-6 induced STAT3 signaling; U3A cells, IL-6 STAT3-luciferase reporter, luminescence; host cell line lacks STAT1; inhibition, % at 5.5 µM; 190,000 tested, 0.89% active;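 active = inhibition above the mean inhibition across all screened compounds plus 3 SD, cut at about 44% in these data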;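 note: 0% = DMSO only wells and 100% = 100 µM nifuroxazide control wells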
HSP90 refold inh: inhibitors of HSP90 luciferase refolding in rabbit reticulocyte lysate. luciferase refolding luminescence, 3 h. inhibition, % at 5.6 µM. 290,000 tested, 0.91% active. AID 1789;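 active = inhibition above the screen-wide mean plus 3 SD, computed separately per campaign, cut at about 16% in these data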;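 note: 0% = DMSO wells and 100% = 60 µM geldanamycin wells; inhibitors lower the luminescence because luciferase stays unfolded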
STAT3 inh-2: STAT3 inhibition, confirmation assay | shares compounds with STAT3 inh-1 | U3A cells, IL-6 STAT3 luciferase reporter, luminescence; cell line lacks STAT1 | inhibition, % at 5.7 µM | 1,200 tested, 45% active | AID 1265;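 active = inhibition above the hit cutoff computed for the primary STAT3 screen, cut at about 44% in these data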;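 note: 0% = IL-6 plus DMSO and 100% = IL-6 plus nifuroxazide control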
NFkB inh STAT3ct: counter-screen for STAT3 inhibitors: NF-kappaB inhibition; shares compounds with STAT3 inh-1; HEK293T NF-kB luciferase reporter, TNF-alpha induced; inhibition, % at 5.7 µM; 1,200 tested, 36% active;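 active = inhibition above the mean of solvent-only control wells plus 3 SD, cutoff set per campaign, cut at about 13% in these data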;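 note: 0% = TNF-alpha with DMSO and 100% = TNF-alpha with MG high control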
STAT1 inh STAT3c: counter-screen for STAT3 inhibitors: STAT1 inhibition. shares compounds with STAT3 inh-1. NIH 3T3 STAT1-luciferase reporter, IFN-gamma induced, luminescence. inhibition, % at 5.7 µM. 1,200 tested, 27% active. AID 1317;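 active = inhibition above the mean plus 3 SD of solvent-only control wells, limit set per screening run, cut at about 16% in these data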;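 note: 0% = DMSO with IFN-gamma and 100% = nifuroxazide control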
HSP90 inh confirm: confirmation of HSP90 inhibitors. shares compounds with HSP90 refold inh. rabbit reticulocyte lysate, luciferase refolding luminescence, 3 h. inhibition, % at 5.9 µM. 2,300 tested, 64% active; in the data active = inhibition above about 18%;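 note: 0% = vehicle wells and 100% = reference inhibitor wells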
luciferase ctr: counter-screen for HSP90 inhibitors: inhibitors of firefly luciferase; 2,300 tested, 48% active; AID 1847; purified native firefly luciferase, luminescence; shares compounds with HSP90 refold inh; inhibition, % at 5.9 µM;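 active = inhibition above the mean inhibition of all tested sample wells plus 3 SD, cut at about 10% in these data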;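 note: 0% = DMSO with luciferase and 100% = wells lacking luciferase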
Target sequence (P08659 whole entry, looked up): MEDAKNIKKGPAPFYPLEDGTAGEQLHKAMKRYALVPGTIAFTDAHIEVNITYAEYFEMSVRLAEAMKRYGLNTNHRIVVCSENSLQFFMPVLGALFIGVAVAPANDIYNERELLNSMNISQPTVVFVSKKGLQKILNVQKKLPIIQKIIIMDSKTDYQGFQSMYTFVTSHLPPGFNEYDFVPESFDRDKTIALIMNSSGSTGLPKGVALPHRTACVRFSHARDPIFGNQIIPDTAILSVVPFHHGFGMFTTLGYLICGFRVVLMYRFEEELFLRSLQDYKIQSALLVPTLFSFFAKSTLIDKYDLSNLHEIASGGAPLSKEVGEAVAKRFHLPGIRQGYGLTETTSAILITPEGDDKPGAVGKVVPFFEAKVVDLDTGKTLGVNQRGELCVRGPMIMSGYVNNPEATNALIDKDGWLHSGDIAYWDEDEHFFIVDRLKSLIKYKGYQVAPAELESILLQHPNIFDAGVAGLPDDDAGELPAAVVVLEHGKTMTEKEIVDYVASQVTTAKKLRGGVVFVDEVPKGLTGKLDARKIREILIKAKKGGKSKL
Active calls of the source: *; . = no result shown. Most compounds without a hit are left out; they make up all but 2% or so of the library.

SMILES	STAT1 blocker	STAT3 act	STAT3 inh-1	HSP90 refold inh	STAT3 inh-2	NFkB inh STAT3ct	STAT1 inh STAT3c	HSP90 inh confirm	luciferase ctr
COc1ccc(/C=C2\SC(=S)N(CCC(=O)Nc3ccc(C(=O)O)cc3)C2=O)cc1	.	.	.	-4	.	.	.	.	.
COc1cc(/C=C2\NC(=S)NC2=O)ccc1OCc1cccc(C(=O)O)c1	.	.	.	4	.	.	.	.	.
COc1ccc(O)c(C(=O)CC(=O)c2ccccc2)c1	-34	42	70*	24*	15	-25	-101	8	-22
O=C(CCc1ccccc1)NC(=S)Nc1cccc(Br)c1	-3	100	2	-3	.	.	.	.	.
CCOC(=O)c1c(N)sc(C(=O)Nc2ccc3c(c2)OCO3)c1C	24	31	85*	41*	31	17*	-62	69*	59*
CN(C)c1ccc(/C=c2\sc3n(c2=O)CCCN=3)cc1	-55	46	64*	18*	11	-20	-179	65*	52*
Cc1cc(-c2ccccc2)n2ncc(-c3ccccc3)c2n1	-49	60	50*	22*	0	-15	-134	61*	55*
CCOc1cccc(/C=N/NC(=S)Nc2ccccc2[N+](=O)[O-])c1O	15	43	69*	75*	24	-8	-32	71*	34*
Fc1ccc(/C=C/c2nnc(-c3cccs3)o2)cc1	-32	79	27	2	.	.	.	.	.
CC(C)NC(=O)CN(Cc1ccc(F)cc1)C(=O)CCC(=O)Nc1nccs1	.	.	.	3	.	.	.	.	.
CCC(C)(C)NC(=O)c1ccc2c(c1)OCCO2	-1	94	10	0	.	.	.	.	.
Cc1ccc2c(c1)sc(=NC(=O)C1CC1)n2C	.	.	.	4	.	.	.	.	.
NNC(=O)c1ccc(COc2ccc3c(c2)CCC3)cc1	-22	103	2	1	.	.	.	.	.
O=C(NC1CCCCC1)C1CCCN(S(=O)(=O)c2cccc3cccnc23)C1 (configuration not stated)	.	.	.	-2	.	.	.	.	.
Cc1cc(N2CCOCC2)n2ncc(-c3ccccc3)c2n1	32	47	66*	51*	23	5	-79	67*	62*
O=[N+]([O-])c1ccccc1NC(=S)N/N=C/c1ccc(O)c(O)c1	-56	44	68*	43*	48*	-9	-47	2	-21
COc1ccc(OCC(=O)Nc2nccs2)cc1	31	43	69*	31*	29	-17	-40	60*	39*
Cc1ccc(-c2nc3ccc([N+](=O)[O-])cc3[nH]2)cc1	31	40	77*	25*	32	-15	-127	42*	43*
NNC(=O)c1cccc(COc2ccc(Br)cc2)c1	32	31	79*	60*	71*	33*	31*	49*	17*
Nc1ccc(-c2cnc(-c3ccc(N)cc3)nc2)cc1	-40	59	49*	21*	5	-33	-106	26*	19*
N#C/C(=N\Nc1cccc(C(F)(F)F)c1)C(=O)c1ccsc1	.	.	.	2	.	.	.	.	.
CC(C)NC(=O)CN(C(=O)CCC(=O)Nc1nccs1)c1ccc(C(C)C)cc1	.	.	.	-1	.	.	.	.	.
COC(=O)c1ccc(CNC(=O)C2CCC(=O)N(CCCc3ccccc3)C2)cc1 (configuration not stated)	.	.	.	-3	.	.	.	.	.
Cc1oc(-c2ccc3c(c2)OCCO3)cc1C(=O)O	9	50	64*	96*	93*	56*	74*	101*	91*
CC(=O)Nc1cc(-c2ccccc2)ccc1O	-3	96	7	0	.	.	.	.	.
N#C/C(=C/c1ccc(N2CCCCCC2)o1)c1ccc(Cl)cc1	9	90	15	-4	.	.	.	.	.
Cc1nc(C)c(C(=O)Nc2ncc([N+](=O)[O-])s2)o1	30	44	68*	47*	20	-4	-80	66*	41*
COC(=O)CCCC(=O)NC1CCCc2c1cnn2-c1ccc(F)cc1F (configuration not stated)	.	.	.	-2	.	.	.	.	.
